The record followed here is ChEMBL document CHEMBL1126926, “Nonprostanoid prostacyclin mimetics. 5. Structure-activity relationships associated with [3-[4-(4,5-diphenyl-2-oxazolyl)-5- oxazolyl]phenoxy]acetic acid” (J Med Chem, 1993).

Assay [1] is filed under the species Homo sapiens. Briefly: (§1) In vitro inhibition of 5.86 uM ADP-induced human platelet aggregation in platelet rich plasma (PRP). The class given is functional. In a few lines:
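Human blood drawn into 1/10 volume 3.8% sodium citrate and spun 10 min at 140g to give platelet-rich plasma. Compound in DMSO added to PRP 3 min before 5.86 μM ADP. Aggregation read by Born turbidimetric aggregometry (Mustard modification) against vehicle controls over various concentrations. IC50 taken from dose-response curves, single determinations or mean of duplicates.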

For assay [2], the species on record is Homo sapiens. Description: Compound tested for percent inhibition against 5.86 uM ADP-induced human platelet aggregation in platelet rich plasma (PRP). The assay is classed as functional. In outline: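 Citrated human PRP (blood spun 10 min at 140g) preincubated 3 min with compound in DMSO, then challenged with 5.86 μM ADP. Born aggregometry (Mustard modification), compared with vehicle controls. Value is percent inhibition at a single stated concentration, from a single experiment or mean of duplicates.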

Assay [3] is filed under the species Homo sapiens. Briefly: Inhibitory concentration for displacing [3H]iloprost from human platelet membrane at 5.4 nM at 37 degree C.
The species entered for assay [4] is Homo sapiens. The description is as §1. The class given is functional. This is another data set of the same source.

As to `O=C(O)COc1cccc(-c2ocnc2-c2nc(-c3ccccc3)c(-c3ccccc3)s2)c1`, half-maximal inhibition in the assay filed under Homo sapiens [1] (IC50) required 150 nM. In other words, the sub-micromolar range.

Consider `c1ccc(-c2nc(-c3ncoc3-c3cccc(OCc4nn[nH]n4)c3)oc2-c2ccccc2)cc1`, for which inhibition in the assay listed under Homo sapiens [1] was half-maximal at 130 nM (IC50).

For `O=C(O)COc1ccc(-c2ocnc2-c2nc(-c3ccccc3)c(-c3ccccc3)o2)cc1`, the IC50 in the assay filed under Homo sapiens [1] is over 73000 nM. In the assay listed under Homo sapiens [2], the Inhibition came to 44%.

Turning to `CC#CCC(C)[C@H](O)/C=C/[C@@H]1[C@H]2C/C(=C/CCCC(=O)O)C[C@H]2C[C@H]1O` (some centres not stated) [ILOPROST], the IC50 in the assay listed under Homo sapiens [3] worked out at 47.7 nM.

Regarding `O=C(O)COc1cccc(-c2ocnc2-c2nnc(-c3ccccc3)n2-c2ccccc2)c1`, the IC50 in the assay filed under Homo sapiens [1] is over 70000 nM.

Consider `O=C(O)COc1cccc(-c2ocnc2-c2onc(-c3ccccc3)c2-c2ccccc2)c1`, for which the IC50 in the assay filed under Homo sapiens [1] was over 72000 nM. In addition, in the assay filed under Homo sapiens [2], the Inhibition is 36%.

For the molecule `Cc1ccc(-c2nc(-c3ncoc3-c3cccc(OCC(=O)O)c3)oc2-c2ccc(C)cc2)cc1`, the 50% inhibitory concentration (IC50) in the assay listed under Homo sapiens [1] turned out to be 100 nM. This lies in the sub-micromolar range.

As for `O=C(O)COc1cccc(-c2ncoc2-c2nc(-c3ccccc3)c(-c3ccccc3)o2)c1`, it took 160 nM to reach half-maximal inhibition in the assay listed under Homo sapiens [1] (IC50).

In the case of `O=C(O)COc1cccc(-c2ocnc2-c2nc(-c3ccsc3)c(-c3ccsc3)o2)c1`, in the assay listed under Homo sapiens [1], the IC50 came out at 450 nM.

With `O=C(O)CCCOc1ccccc1-c1nc(-c2ccccc2)c(-c2ccccc2)o1`, the IC50 in the assay filed under Homo sapiens [1] was over 75000 nM.

As for `Cn1ncc(-c2nc(-c3ccccc3)c(-c3ccccc3)o2)c1-c1cccc(OCC(=O)O)c1`, the IC50 in the assay filed under Homo sapiens [4] is 1060 nM; in the assay listed under Homo sapiens [3] it was 337 nM.

Turning to `O=C(O)CCCCCCCCc1nc(-c2ccccc2)c(-c2ccccc2)o1`, it took 2500 nM to reach half-maximal inhibition in the assay filed under Homo sapiens [1] (IC50).

For the molecule `O=C(O)CCCCCCc1ocnc1-c1nc(-c2ccccc2)c(-c2ccccc2)o1`, it took 420 nM to reach half-maximal inhibition in the assay filed under Homo sapiens [1] (IC50). This IC50 is about 6-fold lower than that of the molecule before.

Consider `Cn1cc(-c2nc(-c3ccccc3)c(-c3ccccc3)o2)c(-c2cccc(OCC(=O)O)c2)n1`, for which the IC50 in the assay listed under Homo sapiens [4] was determined as 650 nM; in the assay listed under Homo sapiens [3], 302 nM.

`O=C(O)COc1cccc(-c2[nH]ncc2-c2nc(-c3ccccc3)c(-c3ccccc3)o2)c1`: the IC50 in the assay filed under Homo sapiens [4] was found to be 180 nM. This counts as sub-micromolar.

`O=C(O)COc1cccc(-c2oc(-c3ccccc3)nc2-c2nc(-c3ccccc3)c(-c3ccccc3)o2)c1` registered an IC50 in the assay listed under Homo sapiens [1] of over 60000 nM. The Inhibition in the assay filed under Homo sapiens [2] came to 36%.

In the case of `Cc1nc(-c2nc(-c3ccccc3)c(-c3ccccc3)o2)c(-c2cccc(OCC(=O)O)c2)o1`, the IC50 is 50 nM in the assay listed under Homo sapiens [4] and 36.6 nM in the assay filed under Homo sapiens [3].

As to `O=C(O)CCCCCc1ocnc1-c1nc(-c2ccccc2)c(-c2ccccc2)o1`, the IC50 in the assay listed under Homo sapiens [1] came out at 7200 nM.

`O=C(O)CCCCc1ocnc1-c1nc(-c2ccccc2)c(-c2ccccc2)o1`: inhibition in the assay filed under Homo sapiens [1] was half-maximal at 15900 nM (IC50).

As to `CCCCC[C@H](O)/C=C/[C@@H]1[C@H]2C/C(=C/CCCC(=O)O)O[C@H]2C[C@H]1O` [EPOPROSTENOL], the IC50 in the assay listed under Homo sapiens [1] turned out to be 8 nM.

`O=C(O)CCCc1ocnc1-c1nc(-c2ccccc2)c(-c2ccccc2)o1`: the IC50 in the assay listed under Homo sapiens [1] is over 80000 nM. This molecule came in with an Inhibition in the assay listed under Homo sapiens [2] of 44%.

With `O=C(O)COc1cccc(-c2ccccc2-c2nc(-c3ccccc3)c(-c3ccccc3)o2)c1`, half-maximal inhibition in the assay filed under Homo sapiens [1] (IC50) required 11100 nM.

Turning to `O=C(O)COc1cccc(-c2ocnc2-c2nc(-c3ccccc3)c(-c3ccccc3)o2)c1`, the half-inhibitory concentration (IC50) amounted to 27 nM in the assay listed under Homo sapiens [4] and 5.4 nM in the assay listed under Homo sapiens [3].

On to `N#CCOc1cccc(-c2ocnc2-c2nc(-c3ccccc3)c(-c3ccccc3)o2)c1`, for which the IC50 in the assay filed under Homo sapiens [1] is over 76000 nM. In the assay filed under Homo sapiens [2], this molecule yielded an Inhibition of 14%.

Consider `O=C(O)COc1cccc(-c2ocnc2-c2nc(-c3ccccc3)c(-c3ccccc3)[nH]2)c1`, for which, in the assay listed under Homo sapiens [1], the IC50 is 30 nM.

As for `O=C(O)CCCCCCCc1ocnc1-c1nc(-c2ccccc2)c(-c2ccccc2)o1`, half-maximal inhibition in the assay filed under Homo sapiens [1] (IC50) was put at 11600 nM.

In the assay filed under Homo sapiens [3], `O=C(O)COc1cccc(/C=C\c2nc(-c3ccccc3)c(-c3ccccc3)o2)c1` yielded an IC50 of 6 nM. In other words, the single-digit nanomolar range.

Turning to `O=C(O)CCCCOc1ccccc1-c1nc(-c2ccccc2)c(-c2ccccc2)o1`, the IC50 in the assay listed under Homo sapiens [1] was over 75000 nM.
